# Data published in ChEMBL document CHEMBL4376862, “Synthesis and evaluation of novel chlorophyll a derivatives as potent photosensitizers for photodynamic therapy” (Eur J Med Chem, 2020).
# Test system: not listed separately
# Test: Therapeutic index, ratio of TC50 for human A549 cells under dark to IC50 for human A549 cells irradiated with 1 J/cm2 of 650 nanometer laser light
# Format: toxicity, cell-based
# Conditions: read-out: TI; call rule not given here
# In short: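 A549 cells (F-12K, 10% FBS, 37 °C, 5% CO2) seeded 24 h, then exposed to 0–10 photosensitizer for 24 h. Dark arm: MTT 48 h later. Light arm: 650 nm laser, 1 J/cm2 (25 mW/cm2, 40 s), then MTT. A570 viability relative to control, triplicate. Ratio = dark TC50 / irradiated IC50.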
row,Compound,selectivity ratio
1,CCCCCOC(C)c1c(C)c2cc3nc(c4c5[nH]c(cc6nc(cc1[nH]2)C(C)=C6CC)c(C)c5C(=O)C4)[C@@H](CCC(=O)NCC(=O)CCC(=O)O)[C@@H]3C (stereo not given in full),10.4
2,CCC1=C(C)c2cc3[nH]c(cc4nc(c5c6[nH]c(cc1n2)c(C)c6C(=O)C5)[C@@H](CCC(=O)NCC(=O)CCC(=O)O)[C@@H]4C)c(C)c3C(C)OC (stereo not given in full),4.54
3,CCC1=C(C)c2cc3[nH]c(cc4nc(c5c6[nH]c(cc1n2)c(C)c6C(=O)C5)[C@@H](CCC(=O)NCC(=O)CCC(=O)O)[C@@H]4C)c(C)c3C(C)OCCOC (stereo not given in full),7.43

# Test system: not listed separately
# Test: Octanol/water partition coefficient, logP of compound by shake flask method
# Format: physicochemical
# Conditions: not given
# In short: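 Shake-flask method: equilibrium concentrations in octanol and water measured by UV-vis absorbance; log P taken as log of octanol/water concentration ratio (mg/L).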
row,logP,Compound
1,2.61,CCCCCOC(C)c1c(C)c2cc3nc(c4c5[nH]c(cc6nc(cc1[nH]2)C(C)=C6CC)c(C)c5C(=O)C4)[C@@H](CCC(=O)NCC(=O)CCC(=O)O)[C@@H]3C (stereo not given in full)
2,1.91,CCC1=C(C)c2cc3[nH]c(cc4nc(c5c6[nH]c(cc1n2)c(C)c6C(=O)C5)[C@@H](CCC(=O)NCC(=O)CCC(=O)O)[C@@H]4C)c(C)c3C(C)OC (stereo not given in full)
3,1.82,CCC1=C(C)c2cc3[nH]c(cc4nc(c5c6[nH]c(cc1n2)c(C)c6C(=O)C5)[C@@H](CCC(=O)NCC(=O)CCC(=O)O)[C@@H]4C)c(C)c3C(C)OCCOC (stereo not given in full)

# Test system: not listed separately
# Test: Absorption property of compound in DMSO assessed as strong absorption wavelength at 1 x 10^-3 M by UV-spectra analysis
# Format: physicochemical
# Conditions: 1000 µM
# In short: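 Stocks 1 mM in DMSO; spectra run over […] range (units as printed), 300–800 nm in 1 nm steps, room temperature, quartz cuvettes, UV-vis spectrophotometer.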
row,Activity,Compound
1,660 to 670 nm,CCCCCOC(C)c1c(C)c2cc3nc(c4c5[nH]c(cc6nc(cc1[nH]2)C(C)=C6CC)c(C)c5C(=O)C4)[C@@H](CCC(=O)NCC(=O)CCC(=O)O)[C@@H]3C (stereo not given in full)
2,660 to 670 nm,CCC1=C(C)c2cc3[nH]c(cc4nc(c5c6[nH]c(cc1n2)c(C)c6C(=O)C5)[C@@H](CCC(=O)NCC(=O)CCC(=O)O)[C@@H]4C)c(C)c3C(C)OC (stereo not given in full)
3,660 to 670 nm,CCC1=C(C)c2cc3[nH]c(cc4nc(c5c6[nH]c(cc1n2)c(C)c6C(=O)C5)[C@@H](CCC(=O)NCC(=O)CCC(=O)O)[C@@H]4C)c(C)c3C(C)OCCOC (stereo not given in full)

# Test system: not listed separately
# Test: Emission property of a compound in DMSO assessed as red shift at 5 uM on excitation with light at 410 to 415 nm by 3D fluorescence spectra analysis
# Format: physicochemical
# Conditions: not given
# In short: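 Stock 1 mM in DMSO, measured at […] (so in the source); excitation scanned 350–640 nm, emission 600–750 nm, 1 nm steps, room temperature, quartz cuvettes; 3D fluorescence matrix spectra recorded.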
row,Activity,Compound
1,661 to 669 nm,CCCCCOC(C)c1c(C)c2cc3nc(c4c5[nH]c(cc6nc(cc1[nH]2)C(C)=C6CC)c(C)c5C(=O)C4)[C@@H](CCC(=O)NCC(=O)CCC(=O)O)[C@@H]3C (stereo not given in full)
2,661 to 669 nm,CCC1=C(C)c2cc3[nH]c(cc4nc(c5c6[nH]c(cc1n2)c(C)c6C(=O)C5)[C@@H](CCC(=O)NCC(=O)CCC(=O)O)[C@@H]4C)c(C)c3C(C)OC (stereo not given in full)
3,661 to 669 nm,CCC1=C(C)c2cc3[nH]c(cc4nc(c5c6[nH]c(cc1n2)c(C)c6C(=O)C5)[C@@H](CCC(=O)NCC(=O)CCC(=O)O)[C@@H]4C)c(C)c3C(C)OCCOC (stereo not given in full)

# Test system: not listed separately
# Test: Induction of ROS generation in DMF solution assessed as slope of the photodegradation rate of DPBF at 2 uM followed by irradiation measured every 10 secs by spectrophotometric analysis
# Format: functional
# Conditions: not given
row,Compound,K
1,CCCCCOC(C)c1c(C)c2cc3nc(c4c5[nH]c(cc6nc(cc1[nH]2)C(C)=C6CC)c(C)c5C(=O)C4)[C@@H](CCC(=O)NCC(=O)CCC(=O)O)[C@@H]3C (stereo not given in full),0.0353 s⁻¹
2,CCC1=C(C)c2cc3[nH]c(cc4nc(c5c6[nH]c(cc1n2)c(C)c6C(=O)C5)[C@@H](CCC(=O)NCC(=O)CCC(=O)O)[C@@H]4C)c(C)c3C(C)OC (stereo not given in full),0.0195 s⁻¹
3,CCC1=C(C)c2cc3[nH]c(cc4nc(c5c6[nH]c(cc1n2)c(C)c6C(=O)C5)[C@@H](CCC(=O)NCC(=O)CCC(=O)O)[C@@H]4C)c(C)c3C(C)OCCOC (stereo not given in full),0.0162 s⁻¹

# Test system: not listed separately
# Test: Drug uptake in human A549 cells incubated upto 24 hrs by fluorescence spectrophotometer analysis
# Format: ADME, cell-based
# Conditions: a549, 24 h
# In short: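 A549 cells (F-12K, 10% FBS, 37 °C, 5% CO2) grown in 24 wells and exposed to photosensitizer for 0.5, 1, 2, 4, 8, 12 or 24 h; cells harvested by digestion, fluorescence read on a spectrophotometer.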
row,Drug uptake,Compound
1,Active,CCCCCOC(C)c1c(C)c2cc3nc(c4c5[nH]c(cc6nc(cc1[nH]2)C(C)=C6CC)c(C)c5C(=O)C4)[C@@H](CCC(=O)NCC(=O)CCC(=O)O)[C@@H]3C (stereo not given in full)
2,Active,CCC1=C(C)c2cc3[nH]c(cc4nc(c5c6[nH]c(cc1n2)c(C)c6C(=O)C5)[C@@H](CCC(=O)NCC(=O)CCC(=O)O)[C@@H]4C)c(C)c3C(C)OC (stereo not given in full)
3,Active,CCC1=C(C)c2cc3[nH]c(cc4nc(c5c6[nH]c(cc1n2)c(C)c6C(=O)C5)[C@@H](CCC(=O)NCC(=O)CCC(=O)O)[C@@H]4C)c(C)c3C(C)OCCOC (stereo not given in full)

# Test system: not listed separately
# Test: Dark toxicity in human A549 cells assessed as reduction in cell viability incubated under dark for 24 hrs measured after 48 hrs by MTT assay
# Format: cell-based
# Conditions: read-out: TC50
# In short: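 A549 cells seeded at 5×10^4 cells/100 µL per well for 24 h, treated in the dark with […] (so in the source) for 24 h; MTT added 4 h, absorbance 570 nm, 48 h later; viability as OD treated/OD control; triplicate, mean ± SD.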
row,Compound,CC50 at 24 h
1,CCCCCOC(C)c1c(C)c2cc3nc(c4c5[nH]c(cc6nc(cc1[nH]2)C(C)=C6CC)c(C)c5C(=O)C4)[C@@H](CCC(=O)NCC(=O)CCC(=O)O)[C@@H]3C (stereo not given in full),1040 nM
2,CCC1=C(C)c2cc3[nH]c(cc4nc(c5c6[nH]c(cc1n2)c(C)c6C(=O)C5)[C@@H](CCC(=O)NCC(=O)CCC(=O)O)[C@@H]4C)c(C)c3C(C)OC (stereo not given in full),2680 nM
3,CCC1=C(C)c2cc3[nH]c(cc4nc(c5c6[nH]c(cc1n2)c(C)c6C(=O)C5)[C@@H](CCC(=O)NCC(=O)CCC(=O)O)[C@@H]4C)c(C)c3C(C)OCCOC (stereo not given in full),5650 nM

# Test system: A549
# Test: Phototoxicity against human A549 cells assessed as reduction in cell proliferation irradiated with 1 J/cm2 of 650 nanometer laser light preincubated for 24 hrs measured after 48 hrs by MTT assay
# Format: functional, cell-based
# Conditions: A549, light or radiation study
# In short: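 A549 cells seeded 5×10^4 cells/100 µL per well, given […] for 24 h, then 650 nm semiconductor laser at 1 J/cm2 (25 mW/cm2, 40 s); MTT 4 h, absorbance 570 nm; viability vs control; triplicate, mean ± SD.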
row,Compound,IC50
1,CCCCCOC(C)c1c(C)c2cc3nc(c4c5[nH]c(cc6nc(cc1[nH]2)C(C)=C6CC)c(C)c5C(=O)C4)[C@@H](CCC(=O)NCC(=O)CCC(=O)O)[C@@H]3C (stereo not given in full),100 nM
2,CCC1=C(C)c2cc3[nH]c(cc4nc(c5c6[nH]c(cc1n2)c(C)c6C(=O)C5)[C@@H](CCC(=O)NCC(=O)CCC(=O)O)[C@@H]4C)c(C)c3C(C)OC (stereo not given in full),590 nM
3,CCC1=C(C)c2cc3[nH]c(cc4nc(c5c6[nH]c(cc1n2)c(C)c6C(=O)C5)[C@@H](CCC(=O)NCC(=O)CCC(=O)O)[C@@H]4C)c(C)c3C(C)OCCOC (stereo not given in full),760 nM

# Test system: A549
# Test: Photodynamic antitumor activity against human A549 cells xenografted in BALB/c nude mouse assessed as decrease in tumor weight at 0.3 mg/kg, iv followed by laser light irradiation at 120 J/cm2 measured after 14 days
# Format: functional
# Conditions: not given
# In short: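 Male BALB/c nude mice (5–6 weeks, 14–16 g) given 2×10^6 A549 cells s.c. in 0.2 mL PBS; at 6–7 mm tumors randomized into ten groups; drug via tail vein, 650 nm diode laser 120 J/cm2 at 180 mW/cm2 24 h later; caliper volume a×b²/2, followed 14 days.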
row,Compound,Activity
1,CCCCCOC(C)c1c(C)c2cc3nc(c4c5[nH]c(cc6nc(cc1[nH]2)C(C)=C6CC)c(C)c5C(=O)C4)[C@@H](CCC(=O)NCC(=O)CCC(=O)O)[C@@H]3C (stereo not given in full),0 g
2,CCC1=C(C)c2cc3[nH]c(cc4nc(c5c6[nH]c(cc1n2)c(C)c6C(=O)C5)[C@@H](CCC(=O)NCC(=O)CCC(=O)O)[C@@H]4C)c(C)c3C(C)OC (stereo not given in full),0.1265 g
3,CCC1=C(C)c2cc3[nH]c(cc4nc(c5c6[nH]c(cc1n2)c(C)c6C(=O)C5)[C@@H](CCC(=O)NCC(=O)CCC(=O)O)[C@@H]4C)c(C)c3C(C)OCCOC (stereo not given in full),0.2431 g

# Test system: not listed separately
# Test: Induction of ROS generation in DMF solution assessed as ROS quantum yield at 2 uM followed by irradiation measured every 10 secs by spectrophotometric analysis
# Format: functional
# Conditions: not given
row,Compound,Ratio
1,CCCCCOC(C)c1c(C)c2cc3nc(c4c5[nH]c(cc6nc(cc1[nH]2)C(C)=C6CC)c(C)c5C(=O)C4)[C@@H](CCC(=O)NCC(=O)CCC(=O)O)[C@@H]3C (stereo not given in full),1.76
2,CCC1=C(C)c2cc3[nH]c(cc4nc(c5c6[nH]c(cc1n2)c(C)c6C(=O)C5)[C@@H](CCC(=O)NCC(=O)CCC(=O)O)[C@@H]4C)c(C)c3C(C)OC (stereo not given in full),0.975
3,CCC1=C(C)c2cc3[nH]c(cc4nc(c5c6[nH]c(cc1n2)c(C)c6C(=O)C5)[C@@H](CCC(=O)NCC(=O)CCC(=O)O)[C@@H]4C)c(C)c3C(C)OCCOC (stereo not given in full),0.81
